Measurements taken from ChEMBL document CHEMBL2177094, “Structure dependence of long-chain [18F]fluorothia fatty acids as myocardial fatty acid oxidation probes” (J Med Chem, 2012).

Key:
Heart [1] = assay: Drug uptake in overnight fasted Sprague-Dawley rat heart at 9 to 11 MBq, iv at 5 mins by microPET analysis; assay type: ADME, organism-based; settings: in vivo
Procedure, shortened: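 Female rats fasted overnight, under isoflurane. 18F-labelled tracer (9–11 MBq) given into a tail vein. Dynamic PET acquisition over the upper thorax for 50 min, then a static whole-body scan 55–115 min post-injection. 2–5 rats per tracer.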

Muscle tissue [2] = assay: Biodistribution in overnight fasted Sprague-Dawley rat muscle pellet fraction at 0.7 to 1.4 MBq, iv preincubated with POCA for 2 hrs before compound administration measured at 120 mins post treatment by Folch-type extraction method; assay type: ADME, organism-based; settings: in vivo
Procedure, shortened: (§1)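 Female Sprague-Dawley rats, fasted overnight, under isoflurane (3.5% induction, 1.5% maintenance). [18F] tracer in 0.5–1.0% BSA/saline was given by tail vein. POCA group: 30 mg/kg i.p. 120 min before tracer. About 0.5 g tissue was homogenized and sonicated in chloroform/methanol (2:1) at 0 °C, then 40% urea and 5% H2SO4 were added and spun 10 min at 1,800 g. Aqueous, organic and pellet fractions were counted as % of total.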

Muscle tissue [3] = assay: Biodistribution in overnight fasted Sprague-Dawley rat muscle aqueous fraction at 0.7 to 1.4 MBq, iv preincubated with POCA for 2 hrs before compound administration measured at 120 mins post treatment by Folch-type extraction method; assay type: ADME, organism-based; settings: in vivo; procedure, shortened: as §1
Liver [4] = assay: Biodistribution in overnight fasted Sprague-Dawley rat liver organic fraction at 0.7 to 1.4 MBq, iv preincubated with POCA for 2 hrs before compound administration measured at 120 mins post treatment by Folch-type extraction method; assay type: ADME, organism-based; settings: in vivo; procedure, shortened: as §1
Heart [5] = assay: Biodistribution in overnight fasted Sprague-Dawley rat heart organic fraction at 0.7 to 1.4 MBq, iv preincubated with POCA for 2 hrs before compound administration measured at 120 mins post treatment by Folch-type extraction method; assay type: ADME, organism-based; settings: in vivo; procedure, shortened: as §1
Heart [6] = assay: Biodistribution in overnight fasted Sprague-Dawley rat heart aqueous fraction at 0.7 to 1.4 MBq, iv preincubated with POCA for 2 hrs before compound administration measured at 120 mins post treatment by Folch-type extraction method; assay type: ADME, organism-based; settings: in vivo; procedure, shortened: as §1
Muscle tissue [7] = assay: Biodistribution in overnight fasted Sprague-Dawley rat muscle pellet fraction at 0.7 to 1.4 MBq, iv at 120 mins by Folch-type extraction method; assay type: ADME, organism-based; settings: in vivo, 2 h; procedure, shortened: as §1
Muscle tissue [8] = assay: Biodistribution in overnight fasted Sprague-Dawley rat muscle organic fraction at 0.7 to 1.4 MBq, iv at 120 mins by Folch-type extraction method; assay type: ADME, organism-based; settings: in vivo, 2 h; procedure, shortened: as §1
Heart [9] = assay: Biodistribution in overnight fasted Sprague-Dawley rat heart pellet fraction at 0.7 to 1.4 MBq, iv at 120 mins by Folch-type extraction method; assay type: ADME, organism-based; settings: in vivo, 2 h; procedure, shortened: as §1
Muscle tissue [10] = assay: Biodistribution in overnight fasted Sprague-Dawley rat muscle pellet fraction at 0.7 to 1.4 MBq, iv preincubated with POCA for 2 hrs before compound administration measured at 30 mins post treatment by Folch-type extraction method; assay type: ADME, organism-based; settings: in vivo, 0.5 h; procedure, shortened: as §1
Muscle tissue [11] = assay: Biodistribution in overnight fasted Sprague-Dawley rat muscle organic fraction at 0.7 to 1.4 MBq, iv preincubated with POCA for 2 hrs before compound administration measured at 30 mins post treatment by Folch-type extraction method; assay type: ADME, organism-based; settings: in vivo, 0.5 h; procedure, shortened: as §1
Liver [12] = assay: Biodistribution in overnight fasted Sprague-Dawley rat liver organic fraction at 0.7 to 1.4 MBq, iv preincubated with POCA for 2 hrs before compound administration measured at 30 mins post treatment by Folch-type extraction method; assay type: ADME, organism-based; settings: in vivo, 0.5 h; procedure, shortened: as §1
Heart [13] = assay: Biodistribution in overnight fasted Sprague-Dawley rat heart pellet fraction at 0.7 to 1.4 MBq, iv preincubated with POCA for 2 hrs before compound administration measured at 30 mins post treatment by Folch-type extraction method; assay type: ADME, organism-based; settings: in vivo, 0.5 h; procedure, shortened: as §1
Heart [14] = assay: Biodistribution in overnight fasted Sprague-Dawley rat heart organic fraction at 0.7 to 1.4 MBq, iv preincubated with POCA for 2 hrs before compound administration measured at 30 mins post treatment by Folch-type extraction method; assay type: ADME, organism-based; settings: in vivo, 0.5 h; procedure, shortened: as §1
Muscle tissue [15] = assay: Biodistribution in overnight fasted Sprague-Dawley rat muscle organic fraction at 0.7 to 1.4 MBq, iv at 30 mins by Folch-type extraction method; assay type: ADME, organism-based; settings: in vivo, 0.5 h; procedure, shortened: as §1
Muscle tissue [16] = assay: Biodistribution in overnight fasted Sprague-Dawley rat muscle aqueous fraction at 0.7 to 1.4 MBq, iv at 30 mins by Folch-type extraction method; assay type: ADME, organism-based; settings: in vivo, 0.5 h; procedure, shortened: as §1
Liver [17] = assay: Biodistribution in overnight fasted Sprague-Dawley rat liver aqueous fraction at 0.7 to 1.4 MBq, iv at 30 mins by Folch-type extraction method; assay type: ADME, organism-based; settings: in vivo, 0.5 h; procedure, shortened: as §1
Heart [18] = assay: Biodistribution in overnight fasted Sprague-Dawley rat heart organic fraction at 0.7 to 1.4 MBq, iv at 30 mins by Folch-type extraction method; assay type: ADME, organism-based; settings: in vivo, 0.5 h; procedure, shortened: as §1
Bone [19] = assay: Drug uptake in overnight fasted Sprague-Dawley rat bone at 0.7 to 1.4 MBq, iv preincubated with POCA for 2 hrs before compound administration measured at 120 mins post treatment; assay type: ADME, organism-based, Bone element; settings: in vivo
Procedure, shortened: (§2)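 Overnight-fasted female Sprague-Dawley rats under isoflurane received the [18F] tracer in 0.5–1.0% BSA/saline by tail vein. POCA group: 30 mg/kg i.p. 2 h before tracer. Tissues were excised at 30 or 120 min, weighed and gamma-counted with decay correction. Uptake = % dose kg/g, i.e. CPM tissue × body wt (kg) × 100 / (tissue wt (g) × CPM dose). n = 5–6.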

Lung = assay: Drug uptake in overnight fasted Sprague-Dawley rat lung at 0.7 to 1.4 MBq, iv preincubated with POCA for 2 hrs before compound administration measured at 120 mins post treatment; assay type: ADME, organism-based; settings: in vivo
Procedure, shortened: (§3)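 Female rats fasted overnight, under isoflurane (3.5% induction, 1.5% maintenance). 18F-labelled tracer formulated in 0.5–1.0% BSA/saline, injected via tail vein. Tissues harvested at 30 or 120 min, weighed, gamma-counted, decay-corrected. Uptake expressed as % dose kg/g, i.e. tissue CPM × body wt (kg) × 100 / (tissue wt (g) × dose CPM). POCA groups received 30 mg/kg i.p. 2 h before tracer. n = 5–6.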

Bone [20] = assay: Drug uptake in overnight fasted Sprague-Dawley rat bone at 0.7 to 1.4 MBq, iv at 120 mins; assay type: ADME, organism-based, Bone element; settings: in vivo, 2 h; procedure, shortened: as §2
Heart [21] = assay: Drug uptake in overnight fasted Sprague-Dawley rat heart at 0.7 to 1.4 MBq, iv at 120 mins; assay type: ADME, organism-based; settings: in vivo, 2 h; procedure, shortened: as §2
Blood [22] = assay: Drug uptake in overnight fasted Sprague-Dawley rat blood at 0.7 to 1.4 MBq, iv at 120 mins; assay type: ADME, organism-based; settings: in vivo, 2 h; procedure, shortened: as §2
Muscle tissue [23] = assay: Drug uptake in overnight fasted Sprague-Dawley rat muscle at 0.7 to 1.4 MBq, iv preincubated with POCA for 2 hrs before compound administration measured at 30 mins post treatment; assay type: ADME, organism-based; settings: in vivo, 0.5 h; procedure, shortened: as §3
Liver [24] = assay: Drug uptake in overnight fasted Sprague-Dawley rat liver at 0.7 to 1.4 MBq, iv preincubated with POCA for 2 hrs before compound administration measured at 30 mins post treatment; assay type: ADME, organism-based; settings: in vivo, 0.5 h; procedure, shortened: as §3
Heart [25] = assay: Drug uptake in overnight fasted Sprague-Dawley rat heart at 0.7 to 1.4 MBq, iv preincubated with POCA for 2 hrs before compound administration measured at 30 mins post treatment; assay type: ADME, organism-based; settings: in vivo, 0.5 h; procedure, shortened: as §3
Brain = assay: Drug uptake in overnight fasted Sprague-Dawley rat brain at 0.7 to 1.4 MBq, iv at 30 mins; assay type: ADME, organism-based; settings: in vivo, 0.5 h; procedure, shortened: as §2
Kidney = assay: Drug uptake in overnight fasted Sprague-Dawley rat kidney at 0.7 to 1.4 MBq, iv at 30 mins; assay type: ADME, organism-based; settings: in vivo, 0.5 h; procedure, shortened: as §3
Blood [26] = assay: Drug uptake in overnight fasted Sprague-Dawley rat blood at 0.7 to 1.4 MBq, iv at 30 mins; assay type: ADME, organism-based; settings: in vivo, 0.5 h; procedure, shortened: as §2

Compound	Drug uptake (Heart [1])	Drug uptake (Muscle tissue [2])	Drug uptake (Muscle tissue [3])	Drug uptake (Liver [4])	Drug uptake (Heart [5])	Drug uptake (Heart [6])	Drug uptake (Muscle tissue [7])	Drug uptake (Muscle tissue [8])	Drug uptake (Heart [9])	Drug uptake (Muscle tissue [10])	Drug uptake (Muscle tissue [11])	Drug uptake (Liver [12])	Drug uptake (Heart [13])	Drug uptake (Heart [14])	Drug uptake (Muscle tissue [15])	Drug uptake (Muscle tissue [16])	Drug uptake (Liver [17])	Drug uptake (Heart [18])	Drug uptake (Bone [19])	Drug uptake (Lung)	also measured
O=C(O)CCCCSCCCCCCCCCCCC[18F]	Active	31.41%	9.3%	64.78%	74.2%	3.3%	42.06%	39.74%	67.39%	48.85%	43.43%	54.88%	32.16%	63.99%	44.55%	16.49%	9.65%	25.81%	0.2104 %IDKg/g	0.0536 %IDKg/g	Drug uptake (Bone [20]): 0.2467 %IDKg/g; Drug uptake (Heart [21]): 0.2815 %IDKg/g; Drug uptake (Blood [22]): 0.0241 %IDKg/g; Drug uptake (Muscle tissue [23]): 0.0639 %IDKg/g; Drug uptake (Liver [24]): 0.8492 %IDKg/g; Drug uptake (Heart [25]): 0.3331 %IDKg/g; Drug uptake (Brain): 0.033 %IDKg/g; Drug uptake (Kidney): 0.2095 %IDKg/g; Drug uptake (Blood [26]): 0.029 %IDKg/g
O=C(O)CCSCCCCCCCCCCCCCC[18F]	Active	32.62%	9.12%	67.69%	74.91%	3.39%	39.51%	48.9%	71.45%	27.04%	47.15%	51.76%	24.67%	67.58%	38.77%	28.99%	15.36%	17.29%	0.4042 %IDKg/g	0.0244 %IDKg/g	Drug uptake (Bone [20]): 0.2934 %IDKg/g; Drug uptake (Heart [21]): 0.2144 %IDKg/g; Drug uptake (Blood [22]): 0.0098 %IDKg/g; Drug uptake (Muscle tissue [23]): 0.0443 %IDKg/g; Drug uptake (Liver [24]): 0.4064 %IDKg/g; Drug uptake (Heart [25]): 0.1814 %IDKg/g; Drug uptake (Brain): 0.02 %IDKg/g; Drug uptake (Kidney): 0.1872 %IDKg/g; Drug uptake (Blood [26]): 0.0392 %IDKg/g
O=C(O)CCSCCCCCCCCCCCC[18F]	Active	32.69%	19.16%	50%	67.98%	7.53%	49.81%	34%	76.93%	32.63%	42.23%	41.68%	32.81%	51.9%	33.56%	23.24%	13.52%	38.56%	0.6549 %IDKg/g	0.0472 %IDKg/g	Drug uptake (Bone [20]): 0.3143 %IDKg/g; Drug uptake (Heart [21]): 0.1069 %IDKg/g; Drug uptake (Blood [22]): 0.0105 %IDKg/g; Drug uptake (Muscle tissue [23]): 0.0333 %IDKg/g; Drug uptake (Liver [24]): 0.6197 %IDKg/g; Drug uptake (Heart [25]): 0.0792 %IDKg/g; Drug uptake (Brain): 0.067 %IDKg/g; Drug uptake (Kidney): 0.209 %IDKg/g; Drug uptake (Blood [26]): 0.07 %IDKg/g
O=C(O)CCSCCCC/C=C\CCCCCCCC[18F]	Active	35.36%	11.37%	68.06%	66.66%	4.19%	67.95%	21.98%	88.78%	32.74%	43.19%	58.8%	23.8%	62.03%	21.75%	18.79%	8.43%	8.46%	0.299 %IDKg/g	0.0179 %IDKg/g	Drug uptake (Bone [20]): 0.461 %IDKg/g; Drug uptake (Heart [21]): 0.8164 %IDKg/g; Drug uptake (Blood [22]): 0.0185 %IDKg/g; Drug uptake (Muscle tissue [23]): 0.0297 %IDKg/g; Drug uptake (Liver [24]): 0.8162 %IDKg/g; Drug uptake (Heart [25]): 0.1155 %IDKg/g; Drug uptake (Brain): 0.0206 %IDKg/g; Drug uptake (Kidney): 0.2035 %IDKg/g; Drug uptake (Blood [26]): 0.0441 %IDKg/g
